{"source": "paper PMC10141526", "about": "(The Journal of Biological Chemistry, 2023)", "key": {"[1]": {"tested_on": "CD69", "assay": "Flow cytometry, surface expression of CD69 after Mn2+ activation", "format": "cell-based, mouse (NOD, BALB/c)", "conditions": "PBMC and spleen, Mn2+ 30 min"}, "[2]": {"tested_on": "CD11b", "assay": "Flow cytometry, surface expression of CD11b after Mn2+ activation", "format": "cell-based, mouse (NOD, BALB/c)", "how_it_was_run": "(§1)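 NOD and BALB/c PBMC, isolated over density medium and used without further purification, were stained with or without Mn2+ activation for CD4, CD40, CD18, CD11a and CD11b, with isotype controls (1 to 3 × 10^5 cells per stain). Flow cytometry, lymphocyte gate split into CD4hi (conventional CD4), CD4lo (Th40) and CD4-negative cells. CD11a or CD11b surface expression compared ± Mn2+.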"}, "[3]": {"tested_on": "CD25", "assay": "Flow cytometry, surface expression of CD25 after Mn2+ activation", "format": "cell-based, mouse (NOD, BALB/c)", "conditions": "PBMC and spleen, Mn2+ 30 min"}, "[4]": {"tested_on": "CD11a", "assay": "Flow cytometry, surface expression of CD11a after Mn2+ activation", "format": "cell-based, mouse (NOD, BALB/c)", "how_it_was_run": "as §1"}, "[5]": {"tested_on": "CD18", "assay": "Flow cytometry, surface expression of CD18 after Mn2+ activation", "format": "cell-based, mouse (NOD, BALB/c)", "how_it_was_run": "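Density-medium-purified PBMC from NOD and BALB/c mice, unactivated or Mn2+-activated, stained for CD4, CD40, CD18, CD11a and CD11b against isotype controls; 1 to 3 × 10^5 cells per stain. Lymphocytes gated as CD4hi, CD4lo (Th40) or CD4-negative, then CD18hi and CD18lo populations scored. One-way ANOVA with Tukey's multiple comparisons test.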"}, "[6]": {"tested_on": "CD40", "assay": "Flow cytometry, surface expression of CD40 after Mn2+ activation", "format": "cell-based, mouse (NOD, BALB/c)", "how_it_was_run": "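Flow cytometry on unfractionated PBMC from NOD and BALB/c mice ± Mn2+ activation, stained for CD4, CD40, CD18, CD11a and CD11b with isotype controls (1 to 3 × 10^5 cells). CD40 assessed in CD4hi, CD4lo (Th40) and CD4-negative subsets of the lymphocyte gate, read as overall mean fluorescence intensity. Two-tailed t test.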"}, "[7]": {"tested_on": "CD154", "assay": "Flow cytometry, surface expression of CD154 after Mn2+ activation", "format": "cell-based, mouse (NOD, BALB/c)", "conditions": "PBMC and spleen, Mn2+ 30 min"}, "[8]": {"tested_on": "CD18", "assay": "Control immunoprecipitation", "format": "binding, mouse (NOD)", "conditions": "NOD cell lysates; OVA-pep IP, control for KGYY15"}, "[9]": {"tested_on": "CD11b", "assay": "Control immunoprecipitation", "format": "binding, mouse (NOD)", "conditions": "NOD cell lysates; OVA-pep IP, control for KGYY15"}, "[10]": {"tested_on": "CD11a", "assay": "Control immunoprecipitation", "format": "binding, mouse (NOD)", "conditions": "NOD cell lysates; OVA-pep IP, control for KGYY15"}, "[11]": {"biological_target": "FITC-conjugated mouse KGYY15 (mouse)", "assay": "flow cytometry on cells"}, "[12]": {"tested_on": "integrin αIIbβ3", "conditions": "cited from earlier work"}, "[13]": {"tested_on": "integrin α5β1 (CD49e/CD29)", "conditions": "cited from earlier work"}, "[14]": {"tested_on": "integrin αMβ2 (CD11b/CD18)", "conditions": "cited from earlier work"}, "[15]": {"conditions": "PBMC, any cell type, either strain"}, "[16]": {"conditions": "spleen cells, two mouse strains"}, "[17]": {"conditions": "PBMC conventional CD4 T cells, both strains"}, "[18]": {"conditions": "PBMC, BALB/c Th40, NOD Th40 and CD4-negative cells"}}, "data": [{"molecule": "[Mn+2]", "note": "[Mn^2+, manganese divalent ions]", "values": [{"measurement": "surface expression of CD69", "setting": "[1]", "result": "None of the three molecules was affected"}, {"measurement": "surface expression of CD11b", "setting": "[2]; [15]", "result": "no change"}, {"measurement": "surface expression of CD11b", "setting": "[2]; [16]", "result": "did not reveal any change"}, {"measurement": "surface expression of CD25", "setting": "[3]", "result": "None of the three molecules was affected"}, {"measurement": "surface expression of CD11a", "setting": "[4]; [15]", "result": "no change"}, {"measurement": "surface expression of CD11a", "setting": "[4]; [16]", "result": "did not reveal any change"}, {"measurement": "surface expression of CD18", "setting": "[5]; [17]", "result": "did not change surface expression of CD40 or CD18"}, {"measurement": "CD18hi population", "setting": "[5]; [18]", "result": "decrease in the CD18^hi population"}, {"measurement": "CD18lo population", "setting": "[5]; [18]", "result": "corresponding increase in the CD18^lo population"}, {"measurement": "surface expression of CD18", "setting": "[5]; [16]", "result": "did not reveal any change"}, {"measurement": "surface expression of CD40", "setting": "[6]; [17]", "result": "did not change surface expression of CD40 or CD18"}, {"measurement": "percentage of cells expressing CD40 on surface", "setting": "[6]; PBMC, NOD and BALB/c", "result": "did not increase the percentage of cells expressing CD40"}, {"measurement": "intensity of CD40 surface expression", "setting": "[6]; [18]", "result": "significantly elevated"}, {"measurement": "surface expression of CD40", "setting": "[6]; [16]", "result": "did not reveal any change"}, {"measurement": "surface expression of CD154", "setting": "[7]", "result": "None of the three molecules was affected"}]}, {"molecule": "OVA-peptide: unrelated peptide, the 17-amino-acid OVA (323–339) peptide, control for KGYY15 (KISQAVHAAHAEINEAG; UniProt P01012 323-339, looked up, fragment)", "values": [{"measurement": "immunoprecipitation of CD18 (control)", "setting": "[8]", "result": "No CD11a, CD11b, or CD18 was immunoprecipitated"}, {"measurement": "immunoprecipitation of CD11b (control)", "setting": "[9]", "result": "No CD11a, CD11b, or CD18 was immunoprecipitated"}, {"measurement": "immunoprecipitation of CD11a (control)", "setting": "[10]", "result": "No CD11a, CD11b, or CD18 was immunoprecipitated"}]}, {"molecule": "recombinant CD11a/CD18 (R&D Systems cat# 3868-AV-050) (from UniProt P20701 26-1090; P05107 23-700) (complex)", "values": [{"measurement": "percent reduction of KGYY15-FITC staining of NAMALWA cells", "setting": "[11]", "result": 29.4, "unit": "%"}]}, {"molecule": "recombinant CD11b/CD18 (R&D Systems cat# 4047-AM-050) (from UniProt P11215 17-1104; P05107 23-700) (complex)", "values": [{"measurement": "percent reduction of KGYY15-FITC staining of NAMALWA cells", "setting": "[11]", "result": 22.7, "unit": "%"}]}, {"molecule": "CD154: natural CD40-ligand, whole protein (protein, UniProt P27548 112-260, looked up) CD40 ligand, soluble form: MQRGDEDPQIAAHVVSEANSNAASVLQWAKKGYYTMKSNLVMLENGKQLTVKREGLYYVYTQVTFCSNREPSSQRPFIVGLWLKPSSGSERILLKAANTHSSSQLCEQQSVHLGGVFELQAGASVFVNVTEASQVIHRVGFSSFGLLKL", "values": [{"measurement": "binding to integrin", "setting": "[12]", "result": "binds"}, {"measurement": "binding to integrin", "setting": "[13]", "result": "binds"}, {"measurement": "binding to integrin", "setting": "[14]", "result": "binds"}]}]}
